For data set [1], the species on record is Bos taurus. Put plainly: Induction of bovine brain beta-tubulin assembly assessed as prevention of temperature-induced microtubule disassembly at 60 uM at 4 degC by absorption spectrophotometric analysis relative to control. The essentials:
(§1)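 Bovine brain tubulin, 15 µM final, in PMEG buffer (100 mM Pipes, 1 mM MgSO4, 2 mM EGTA, 1 mM GTP, pH 6.9), equilibrated to 37 °C and baseline recorded. Ligand (15 or 60 µM) added, and assembly followed as light scattering at OD 350 nm. The sample was then cooled to 4 °C to follow disassembly. DMSO was 10% v/v final; the control had tubulin plus DMSO only.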

For data set [2], the species on record is Bos taurus. Put plainly: Induction of bovine brain alpha-tubulin assembly assessed as prevention of temperature-induced microtubule disassembly at 60 uM at 4 degC by absorption spectrophotometric analysis relative to control. In a few lines: as §1
Data set [3] is filed under the species Bos taurus. Put plainly: Induction of bovine brain beta-tubulin assembly assessed as increase in formed microtubule concentration at 60 uM at 37 degC by absorption spectrophotometric analysis relative to control. In a few lines:
as §1

Data set [4] is filed under the species Bos taurus. Put plainly: Induction of bovine brain alpha-tubulin assembly assessed as increase in formed microtubule concentration at 60 uM at 37 degC by absorption spectrophotometric analysis relative to control. In a few lines:
as §1

In the next data set the test system is A2780. Put plainly: Antiproliferative activity against human A2780 cells after 2 days by alamar blue assay. The data set is classed as functional, cell-based. The note with it: A2780, 48 h.
Data set [5] in a line: Solubility of the compound in buffer containing 10% DMSO. Format: physicochemical.
For data set [6], the species on record is Bos taurus. Put plainly: Induction of bovine brain alpha-tubulin polymerization at 60 uM using DAPI staining-based by fluorescence assay relative to control. In a few lines:
(§2)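 Bovine brain tubulin was loaded with 5 mM GDP in PME buffer (100 mM Pipes, 1 mM MgSO4, 2 mM EGTA, pH 6.9), then gel-filtered into PMED (PME plus 0.1 mM GDP). Tubulin (8 µM, just below critical concentration) with 10 µM DAPI was equilibrated at 37 °C. Ligand (8 or 60 µM) in DMSO (10% v/v final) was added to start the reaction. Fluorescence (ex 360, em 450 nm) was read to steady state against a DMSO-only control.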

The species named for data set [7] is Bos taurus. Put plainly: Induction of bovine brain beta-tubulin polymerization at 60 uM using DAPI staining-based by fluorescence assay relative to control. In a few lines:
as §2

For data set [8], the species on record is Bos taurus. Put plainly: Induction of bovine brain beta-tubulin polymerization at 8 uM using DAPI staining-based by fluorescence assay relative to control. The essentials:
as §2

The species named for data set [9] is Bos taurus. Put plainly: Induction of bovine brain alpha-tubulin polymerization at 8 uM using DAPI staining-based by fluorescence assay relative to control. In a few lines:
as §2

The species entered for data set [10] is Bos taurus. Put plainly: Induction of bovine brain beta-tubulin assembly assessed as prevention of temperature-induced microtubule disassembly at 15 uM at 4 degC by absorption spectrophotometric analysis relative to control. In a few lines:
as §1

For data set [11], the species on record is Bos taurus. Put plainly: Induction of bovine brain alpha-tubulin assembly assessed as prevention of temperature-induced microtubule disassembly at 15 uM at 4 degC by absorption spectrophotometric analysis relative to control. The essentials: as §1
The species named for data set [12] is Bos taurus. Put plainly: Induction of bovine brain beta-tubulin assembly assessed as increase in formed microtubule concentration at 15 uM at 37 degC by absorption spectrophotometric analysis relative to control. In a few lines: as §1
The species entered for data set [13] is Bos taurus. Put plainly: Induction of bovine brain alpha-tubulin assembly assessed as increase in formed microtubule concentration at 15 uM at 37 degC by absorption spectrophotometric analysis relative to control. The essentials: as §1

≈ marks a conversion by molar mass, not a printed value. Calls of active or inactive are those of the source. The calls are words filed in the database; no cut-off is given here.

In the case of `O=C(N[C@H]1c2ccccc2C/C=C/COc2cccc3c2[C@@H](OC(=O)c2ccccc2)[C@@H]2C[C@@H](CN2C3)OC(=O)[C@@H]1O)c1ccccc1`, the outcome in the data set listed under Bos taurus [1], in the data set listed under Bos taurus [2], in the data set listed under Bos taurus [3] and in the data set filed under Bos taurus [4] was Active. Further, in the data set on A2780, 5.1 µM corresponded to half-maximal inhibition (IC50). In addition, the concentration in solution in data set [5] (solubility) was 60 µM (≈ 38.7 µg/mL). Also, the result in the data set filed under Bos taurus [6] and in the data set listed under Bos taurus [7] was inactive.
For `O=C(N[C@H]1c2ccccc2C/C=C/COc2cccc3c2[C@H](OC(=O)c2ccccc2)[C@@H]2C[C@@H](CN2C3)OC(=O)[C@@H]1O)c1ccccc1`, the result in the data set filed under Bos taurus [1], in the data set filed under Bos taurus [2], in the data set filed under Bos taurus [3] and in the data set filed under Bos taurus [4] was Active. 4 µM corresponded to half-maximal inhibition in the data set on A2780 (IC50). Besides, the solubility (as a rule, how much of the substance goes into solution per volume) in [5] amounted to 60 µM (≈ 38.7 µg/mL). In addition, the result in the data set filed under Bos taurus [6] and in the data set listed under Bos taurus [7] was inactive.
In the case of `O=C(N[C@H]1c2ccccc2OCC/C=C/COc2cccc3c2[C@H](OC(=O)c2ccccc2)[C@@H]2C[C@@H](CN2C3)OC(=O)[C@@H]1O)c1ccccc1`, the result in the data set listed under Bos taurus [1], in the data set listed under Bos taurus [2], in the data set listed under Bos taurus [3] and in the data set filed under Bos taurus [4] was Active. Besides, half-maximal inhibition in the data set with A2780 (IC50) was put at 4.5 µM. This compound yielded a solubility in data set [5] of 60 µM (≈ 40.5 µg/mL). In addition, the result in the data set listed under Bos taurus [6] and in the data set filed under Bos taurus [7] was inactive.
Turning to `C=CCOc1cccc2c1[C@H](OC(=O)c1ccccc1)[C@@H]1C[C@H](OC(=O)[C@H](O)[C@@H](NC(=O)c3ccccc3)c3ccccc3CC=C)CN1C2`, the outcome in the data set listed under Bos taurus [1], in the data set filed under Bos taurus [2], in the data set filed under Bos taurus [3] and in the data set listed under Bos taurus [4] was Active. Further, the IC50 – broadly, the concentration that inhibits the measured activity by half – in the data set with A2780 turned out to be 4.7 µM. For the same compound, the solubility in data set [5] came out at 60 µM (≈ 40.4 µg/mL). Moreover, the result in the data set listed under Bos taurus [6] and in the data set filed under Bos taurus [7] was inactive.
Consider `CC(=O)O[C@H]1C(=O)[C@@]2(C)[C@H]([C@H](OC(=O)c3ccccc3)[C@]3(O)C[C@H](OC(=O)[C@H](O)[C@@H](NC(=O)c4ccccc4)c4ccccc4)C(C)=C1C3(C)C)[C@]1(OC(C)=O)CO[C@@H]1C[C@@H]2O`, for which the result in the data set filed under Bos taurus [8] and in the data set filed under Bos taurus [9] was inactive. Moreover, the result in the data set listed under Bos taurus [10], in the data set listed under Bos taurus [11], in the data set filed under Bos taurus [12] and in the data set listed under Bos taurus [13] was Active.
In the case of `O=C(N[C@H]1c2ccccc2OC/C=C/COc2cccc3c2[C@H](OC(=O)c2ccccc2)[C@@H]2C[C@@H](CN2C3)OC(=O)[C@@H]1O)c1ccccc1`, the result in the data set listed under Bos taurus [1], in the data set listed under Bos taurus [2], in the data set listed under Bos taurus [3] and in the data set listed under Bos taurus [4] was Active. This compound also registered an IC50 in the data set on A2780 of 4.1 µM. In [5], this compound had a solubility of 60 µM (≈ 39.6 µg/mL). For the same compound, the result in the data set listed under Bos taurus [6] and in the data set listed under Bos taurus [7] was inactive.
As for `C=CCCOc1ccccc1[C@H](NC(=O)c1ccccc1)[C@@H](O)C(=O)O[C@H]1C[C@H]2[C@@H](OC(=O)c3ccccc3)c3c(cccc3OCC=C)CN2C1`, the result in the data set filed under Bos taurus [1], in the data set filed under Bos taurus [2], in the data set listed under Bos taurus [3] and in the data set listed under Bos taurus [4] was Active. The compound also registered an IC50 in the data set with A2780 of 5.8 µM. For the same compound, the solubility in data set [5] was 60 µM (≈ 42.2 µg/mL). Also, the result in the data set filed under Bos taurus [6] and in the data set filed under Bos taurus [7] was inactive.
On to `C=CCOc1cccc2c1[C@@H](OC(=O)c1ccccc1)[C@@H]1C[C@H](OC(=O)[C@H](O)[C@@H](NC(=O)c3ccccc3)c3ccccc3CC=C)CN1C2`, for which the result in the data set listed under Bos taurus [1], in the data set listed under Bos taurus [2], in the data set listed under Bos taurus [3] and in the data set filed under Bos taurus [4] was Active. In the data set on A2780, this compound showed a half-inhibitory concentration (IC50) of 23.8 µM. In [5], this compound registered a solubility of 60 µM (≈ 40.4 µg/mL). Further, the outcome in the data set filed under Bos taurus [6] and in the data set filed under Bos taurus [7] was inactive.
As to `C=CCOc1ccccc1[C@H](NC(=O)c1ccccc1)[C@@H](O)C(=O)O[C@H]1C[C@H]2[C@@H](OC(=O)c3ccccc3)c3c(cccc3OCC=C)CN2C1`, the outcome in the data set listed under Bos taurus [1], in the data set listed under Bos taurus [2], in the data set filed under Bos taurus [3] and in the data set listed under Bos taurus [4] was Active. For the same compound, in the data set on A2780, the IC50 stood at 8.3 µM. Also, the concentration in solution in data set [5] (solubility) came to 60 µM (≈ 41.3 µg/mL). For the same compound, the result in the data set filed under Bos taurus [6] and in the data set listed under Bos taurus [7] was inactive.

The values above are taken from ChEMBL document CHEMBL1926552, “Design and synthesis of simplified taxol analogs based on the T-Taxol bioactive conformation” (Bioorg Med Chem, 2011).
